Experimental findings from ChEMBL document CHEMBL2146476, “Discovery of selective glucocorticoid receptor modulator MK-5932” (Bioorg Med Chem, 2011) are described below.

Each structure is given as a SMILES string. Calls of active or inactive are those of the source. The rule behind the calls is not given here. Bounds are passed on as bounds.

The subject of data set [1] is Rattus norvegicus. The data set is described as follows: Antiinflammatory activity in oxazolone-induced Sprague-Dawley rat chronic dermatitis model at 0.5 to 5 mg/kg, po qd administered after 7 days of oxazolone sensitization measured after 4 to 5 hrs last post treatment on day 14. It is filed as functional, organism-based. The gist of the method: (§1)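 Intact 6-month-old female Sprague-Dawley rats sensitized with oxazolone on ventral abdomen on Day 0. One randomly selected ear challenged with oxazolone on Days 7 and 9, other ear given vehicle. Daily oral dosing for 7 d from Day 7, with 6-methylprednisolone or DEX as positive controls. Blood taken ~4-5 h after last dose for plasma insulin. Inflammation read as inter-ear thickness difference.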

Data set [2] relates to Rattus norvegicus. The data set can be described thus: Toxicity in oxazolone-induced Sprague-Dawley rat chronic dermatitis model assessed as increase in plasma insulin level at 0.5 to 5 mg/kg, po qd administered after 7 days of oxazolone sensitization measured after 4 to 5 hrs last post treatment on day 14. It is filed as organism-based. Also noted: route oral. Conditions: in vivo. Put shortly:
as §1

The subject of data set [3] is Liver microsomes. The data set can be described thus: Drug metabolism in human liver microsomes assessed as metabolite M1 level up to 50 mins by LC-MS analysis. It is filed as ADME, Microsome.
Data set [4] addresses T1, Glucocorticoid receptor (Homo sapiens, UniProt P04150).
T1 sequence (P04150 whole entry): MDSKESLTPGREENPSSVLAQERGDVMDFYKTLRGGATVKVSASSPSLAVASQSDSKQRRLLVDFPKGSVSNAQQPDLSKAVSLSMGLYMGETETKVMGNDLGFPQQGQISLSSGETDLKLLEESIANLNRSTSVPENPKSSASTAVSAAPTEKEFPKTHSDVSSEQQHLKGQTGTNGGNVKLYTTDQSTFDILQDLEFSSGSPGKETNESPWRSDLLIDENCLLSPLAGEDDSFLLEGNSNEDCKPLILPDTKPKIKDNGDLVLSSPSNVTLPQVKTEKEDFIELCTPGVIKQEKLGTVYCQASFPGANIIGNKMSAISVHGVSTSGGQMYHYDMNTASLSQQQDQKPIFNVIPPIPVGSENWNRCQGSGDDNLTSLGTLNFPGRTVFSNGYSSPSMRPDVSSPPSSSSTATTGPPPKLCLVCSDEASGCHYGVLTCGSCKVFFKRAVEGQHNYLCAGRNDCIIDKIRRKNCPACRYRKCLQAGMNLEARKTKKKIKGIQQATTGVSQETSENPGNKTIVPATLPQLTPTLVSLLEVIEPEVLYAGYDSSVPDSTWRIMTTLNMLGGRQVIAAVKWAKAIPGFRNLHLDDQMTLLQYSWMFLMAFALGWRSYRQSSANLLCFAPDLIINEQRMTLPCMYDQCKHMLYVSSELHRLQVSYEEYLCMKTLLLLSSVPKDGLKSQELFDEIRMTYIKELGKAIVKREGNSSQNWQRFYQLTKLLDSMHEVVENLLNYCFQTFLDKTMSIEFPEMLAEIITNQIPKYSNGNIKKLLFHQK
The data set can be described thus: Displacement of [3H]-dexamethasone from human full length GR expressed in insect Sf21 cells. The gist of the method:
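Human full-length GR expressed in insect cells, incubated with compound and 3H-dexamethasone overnight at 4 °C. Bound radioactivity quantified after filtration capture. Nonspecific binding defined with excess unlabelled dexamethasone. Mean of at least two runs.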

Data set [5] deals with T2, Glucocorticoid receptor (Homo sapiens) (UniProt P04150).
T2 sequence (whole entry): T1 sequence (P04150 whole entry)
The data set can be described thus: Transactivation activity at GR-mediated modulation of MMTV promoter activity in human HeLa cells transfected with luciferase gene linked to MMTV promoter after 16 hrs by luciferase reporter gene assay relative to dexamethasone. It is filed as cell-based. The gist of the method:
(§2)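 HeLa or A549 cells transiently transfected with a luciferase reporter under the MMTV promoter (two GREs), in 10% charcoal-stripped FBS. Compound exposure 16 h, then luciferase measured. Activity expressed as percent of the span between DMSO and dexamethasone controls. Mean of at least three runs.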

Data set [6] has as its system Liver microsomes. The data set is described as follows: Drug metabolism in human liver microsomes assessed as metabolite M2 level up to 50 mins by LC-MS analysis. The class given is ADME, Microsome.
Data set [7] has as its target T2, Glucocorticoid receptor (Homo sapiens). The data set can be described thus: Transrepression activity at glucocorticoid receptor in human LPS and TPA-stimulated U937 cells assessed as effect on glucocorticoid-induced TNFalpha repression by beta lactamase reporter gene assay. It is filed as cell-based. The settings on record: U-937. The gist of the method: (§3)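 U937 cells stably carrying a β-lactamase reporter driven by the human TNF-α promoter (-1083 to +182), in 5% charcoal-stripped FBS. Stimulated with 1 µg/mL LPS plus 50 ng/mL TPA, compound exposure 16 h. β-Lactamase read out. Activity expressed as percent of the span between DMSO and 100 nM dexamethasone controls. Mean of at least three runs.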

In data set [8] the test system is Liver microsomes. The data set is described as follows: Drug metabolism in rat liver microsomes assessed as metabolite M3 level up to 50 mins by LC-MS analysis. It is filed as ADME, Microsome.
In data set [9] the test system is Liver microsomes. The data set can be described thus: Drug metabolism in rat liver microsomes assessed as metabolite M1 level up to 50 mins by LC-MS analysis. The class given is ADME, Microsome.
The target of data set [10] is T2, Glucocorticoid receptor (Homo sapiens). The data set can be described thus: Transactivation activity at GR-mediated modulation of MMTV promoter activity in human A549 cells transfected with luciferase gene linked to MMTV promoter after 16 hrs by luciferase reporter gene assay. The class given is cell-based. Put shortly:
as §2

Data set [11] has as its system Rattus norvegicus. The data set is described as follows: Toxicity in oxazolone-induced Sprague-Dawley rat chronic dermatitis model assessed as increase in plasma insulin level at 0.3 to 60 mg/kg, po qd administered after 7 days of oxazolone sensitization measured after 4 to 5 hrs last post treatment on day 14. The settings on record: in vivo. Also noted: route oral. The class given is organism-based. Put shortly:
as §1

The target of data set [12] is T2, Glucocorticoid receptor (Homo sapiens). The data set is described as follows: Transactivation activity at GR-mediated modulation of MMTV promoter activity in human A549 cells transfected with luciferase gene linked to MMTV promoter after 16 hrs by luciferase reporter gene assay relative to dexamethasone. The class given is cell-based. Put shortly:
as §2

For data set [13], the system named is Liver microsomes. The data set is described as follows: Drug metabolism in human liver microsomes assessed as metabolite M3 level up to 50 mins by LC-MS analysis. It is filed as ADME, Microsome.
In data set [14] the target is T2, Glucocorticoid receptor (Homo sapiens). The data set can be described thus: Transactivation activity at GR-mediated modulation of MMTV promoter activity in human HeLa cells transfected with luciferase gene linked to MMTV promoter after 16 hrs by luciferase reporter gene assay. It is filed as cell-based. Put shortly:
as §2

Data set [15] deals with Liver microsomes. The data set is described as follows: Drug metabolism in rat liver microsomes assessed as metabolite M2 level up to 50 mins by LC-MS analysis. It is filed as ADME, Microsome.
The target in data set [16] is T2, Glucocorticoid receptor (Homo sapiens). The data set can be described thus: Transrepression activity at glucocorticoid receptor in human LPS and TPA-stimulated U937 cells assessed as effect on glucocorticoid-induced TNFalpha repression by beta lactamase reporter gene assay relative to dexamethasone. The class given is cell-based. The settings on record: U-937. Put shortly:
as §3

In data set [17] the test system is Rattus norvegicus. The data set can be described thus: Antiinflammatory activity in oxazolone-induced Sprague-Dawley rat chronic dermatitis model at 0.3 to 60 mg/kg, po qd administered after 7 days of oxazolone sensitization measured after 4 to 5 hrs last post treatment on day 14. It is filed as functional, organism-based. The gist of the method:
as §1

Data set [18] can be described thus: Drug uptake in oxazolone-induced Sprague-Dawley rat chronic dermatitis model at 15 mg/kg, po. The class given is ADME, organism-based. The settings on record: in vivo, read-out: Drug uptake. Also noted: dose 15 mg/kg, route oral. Put shortly: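 Exposure measured in female Sprague-Dawley rats in the oxazolone chronic dermatitis model: sensitization Day 0, ear challenge Days 7 and 9, daily oral dosing for 7 d from Day 7. Exposure expressed as µM h. Blood collected ~4-5 h after last dose.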

Data set [19] has as its system Rattus norvegicus. The data set is described as follows: Drug metabolism in oxazolone-induced Sprague-Dawley rat chronic dermatitis model assessed as 2-fluoro-6-(2-((4aS,5R)-1-(4-fluorophenyl)-5-hydroxy-4a-methyl-1,4,4a,5,6,7-hexahydrocyclopenta[f]indazol-5-yl)ethyl)-N-(1-(hydroxymethyl)cyclopropyl)benzamide level at 15 mg/kg, po. Conditions: in vivo.

With `C[C@H]1C[C@@H]2[C@H]([C@@H](O)C[C@@]3(C)[C@H]2CC[C@]3(O)C(=O)CO)[C@@]2(C)C=CC(=O)C=C12` [METHYLPREDNISOLONE], the result in data set [1] was Active. Further, the Activity entry in data set [2] was “Toxic”.
Consider `C[C@]12Cc3cnn(-c4ccc(F)cc4)c3C=C1CC[C@@]2(O)CCc1ccc(F)cc1C(N)=O`, for which the Drug metabolism result in [3] is “Active”; in [6], “Active”; in data set [8], “Not Active”; in [9], “Active”; in [13] it was “Active”; in [15], “Active”. In addition, the Ki in [4] came out at 3 nM. The Emax in data set [5] is 23%; in data set [12], 35%; in data set [16] it was 73%. In addition, the IP in data set [7] is 131 nM; in data set [10], 186 nM; in [14], 153 nM. For the same compound, the Activity result in data set [11] is “Non-toxic”. The outcome in data set [17] was Active.
With `CC1(NC(=O)c2c(F)cccc2CC[C@]2(O)CCC3=Cc4c(cnn4-c4ccc(F)cc4)C[C@@]32C)CC1`, the AUC in [18] worked out at 64 µM·h. Besides, in [4], the Ki is under 1 nM. The Emax in data set [5] was 33%; in [12], 41%; in data set [16] it was 81%. Also, the IP turned out to be 20 nM in data set [7], 32 nM in data set [10] and 27 nM in data set [14]. Also, the Drug metabolism in data set [19] stood at 3.8 µM·h.
